From ChEMBL document CHEMBL1255303, “In vitro and in vivo antifungal activities of T-2307, a novel arylamidine” (2008)
Values after ≈ are worked out from the molar mass of the structure shown. Active and inactive are the calls of the source. The calls are words filed in the database; no cut-off is given here. Starred links: 1 amine or outer side, 2 acyl side, 3 side chain; linkers in the order of their positions; H or OH if unused. Positions of bridges follow the written chain, without caps; N, C: chain ends. Non-standard residues stand in square brackets, D forms with d. Residues, ends and D or L forms follow the SMILES beside them. *: point of attachment. hTyr(3S-OH,4S-OH,3'-OSO3H) = N[C@H](C(=O)O)[C@H](O)[C@@H](O)c1ccc(O)c(OS(=O)(=O)O)c1; Orn(4R-OH,5R-OH) = O=C([C@H](C[C@@H](O)[C@@H](O)N[*:3])N[*:1])[*:2]; Pro(3S-OH,4S-Me) = C[C@H]1CN[C@H](C(=O)O)[C@H]1O; X1 = CCCCCOc1ccc(-c2cc(-c3ccc(C(=O)*)cc3)no2)cc1; Gln(3R-OH) = NC(=O)C[C@@H](O)[C@H](N)C(=O)O; Hyp = O=C(O)[C@@H]1C[C@@H](O)CN1

What was measured:
Cryptococcus neoformans [1] = test: Antifungal activity against Cryptococcus neoformans ATCC 90112 after 72 hrs by broth microdilution method; type: functional; settings: ATCC 90112, 72 h
In short: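 CLSI M27-A2 (yeasts) or M38-A (A. fumigatus) broth microdilution in RPMI 1640 buffered to pH 7.0 with 0.165 M MOPS. Final inocula were 0.65–2.5 × 10^3 CFU/ml for yeasts and 0.87–3.8 × 10^4 CFU/ml for filamentous fungi. Incubation was at 35°C for about 48 h (72 h for C. neoformans). MIC was the lowest concentration giving a prominent (~50%) turbidity drop versus growth control; amphotericin B required complete inhibition.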

Candida albicans [2] = test: Antifungal activity against Candida albicans TIMM 1623 infected ICR mouse assessed as delay in mortality of mouse at 0.2 mg/kg after 6 days; type: functional, organism-based; design: dose 0.2 mg/kg
In short: (§1)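 Male ICR mice, 4 weeks old and SPF, were made neutropenic with intraperitoneal cyclophosphamide. The schedule was 200 mg/kg on day −3 (day −4 for Cryptococcus) plus 100 mg/kg on day +1. Infection was by tail-vein injection of 0.2 ml suspension: C. albicans 3.0 × 10^4, C. neoformans 9.1 × 10^4, A. fumigatus conidia 8.4 × 10^4 CFU/mouse. Drugs were given subcutaneously once daily for 7 days from 2 h post-infection; controls received saline. Groups had 8–10 mice.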

Aspergillus flavus = test: Antifungal activity against Aspergillus flavus NBRC 6343 after 48 hrs by broth microdilution method; type: functional; settings: NBRC 6343, 48 h
In short: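 CLSI M27-A2 (yeasts) / M38-A (moulds) broth microdilution in RPMI 1640 buffered to pH 7.0 with 0.165 M MOPS. Malassezia furfur got the same medium supplemented with glucose, bile salts, glycerol, glycerol monostearate and Tween 20. Final inoculum 0.65 × 10^3–2.5 × 10^3 CFU/ml for yeasts and 0.87 × 10^4–3.8 × 10^4 CFU/ml for filamentous fungi. Incubation at 35°C except M. racemosus and F. solani, which were held at 30°C.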

Cryptococcus neoformans [3] = test: Antifungal activity against Cryptococcus neoformans ATCC 90112 infected ICR mouse after 9 days; type: functional; settings: ATCC 90112, 216 h; in short: as §1
Candida albicans [4] = test: Antifungal activity against Candida albicans TIMM 1623 infected ICR mouse assessed as delay in mortality of mouse at 0.01 mg/kg after 6 days; type: functional, organism-based; design: dose 0.01 mg/kg; in short: as §1
Cryptococcus neoformans [5] = test: Antifungal activity against Cryptococcus neoformans ATCC 90112 infected ICR mouse assessed as delay in mortality of mouse at 0.1 mg/kg after 9 days; type: functional, organism-based; design: dose 0.1 mg/kg; in short: as §1
Candida albicans [6] = test: Antifungal activity against Candida albicans TIMM 1623 infected ICR mouse assessed as delay in mortality of mouse at 0.1 mg/kg after 6 days; type: functional, organism-based; design: dose 0.1 mg/kg; in short: as §1
Cryptococcus neoformans [7] = test: Antifungal activity against Cryptococcus neoformans ATCC 90112 infected ICR mouse assessed as delay in mortality of mouse at 0.3 mg/kg after 9 days; type: functional, organism-based; design: dose 0.3 mg/kg; in short: as §1

SMILES	MFC (Cryptococcus neoformans [1])	MIC (Cryptococcus neoformans [1])	Activity (Candida albicans [2])	MFC (Aspergillus flavus)	MIC (Aspergillus flavus)	ED50 (Cryptococcus neoformans [3])	Activity (Candida albicans [4])	Activity (Cryptococcus neoformans [5])	Activity (Candida albicans [6])	Activity (Cryptococcus neoformans [7])
CCCCCOc1ccc(-c2cc(-c3ccc(C(=O)N[C@H]4C[C@@H](O)[C@@H](O)NC(=O)[C@@H]5[C@@H](O)[C@@H](C)CN5C(=O)[C@H]([C@H](O)CC(N)=O)NC(=O)[C@H]([C@H](O)[C@@H](O)c5ccc(O)c(OS(=O)(=O)O)c5)NC(=O)[C@@H]5C[C@@H](O)CN5C(=O)[C@H]([C@@H](C)O)NC4=O)cc3)no2)cc1 [MICAFUNGIN] (X1-[Orn(4R-OH,5R-OH)]T[Hyp][hTyr(3S-OH,4S-OH,3'-OSO3H)][Gln(3R-OH)][Pro(3S-OH,4S-Me)]; lactam 1-C)	> 64 µg/mL	> 64 µg/mL	Active	> 64 µg/mL	0.0625 µg/mL (≈ 0.0492 µM)					
C[C@@H](c1ncncc1F)[C@](O)(Cn1cncn1)c1ccc(F)cc1F [VORICONAZOLE]	> 64 µg/mL	0.0313 µg/mL (≈ 0.0896 µM)		1 µg/mL (≈ 2.86 µM)	0.5 µg/mL (≈ 1.43 µM)					
OC(Cn1cncn1)(Cn1cncn1)c1ccc(F)cc1F [FLUCONAZOLE]	> 64 µg/mL	1 µg/mL (≈ 3.27 µM)		> 64 µg/mL	> 64 µg/mL					
N=C(N)c1ccc(OCCCC2CCN(CCCOc3ccc(C(=N)N)cc3)CC2)cc1	0.0313 µg/mL (≈ 0.0715 µM)	0.0078 µg/mL (≈ 0.0178 µM)		8 µg/mL (≈ 18.3 µM)	0.5 µg/mL (≈ 1.14 µM)	0.117 mg/kg	Active	Active		
C[C@@H]1[C@H](O)[C@@H](C)/C=C/C=C/C=C/C=C/C=C/C=C/C=C/[C@H](O[C@@H]2O[C@H](C)[C@@H](O)[C@H](N)[C@@H]2O)C[C@@H]2O[C@](O)(C[C@@H](O)C[C@@H](O)[C@H](O)CC[C@@H](O)C[C@@H](O)CC(=O)O[C@H]1C)C[C@H](O)[C@H]2C(=O)O [AMPHOTERICIN B]	1 µg/mL (≈ 1.08 µM)	1 µg/mL (≈ 1.08 µM)		2 µg/mL (≈ 2.16 µM)	2 µg/mL (≈ 2.16 µM)	0.199 mg/kg			Active	Active
